{"data": "Assay results collected from several papers", "effect on": "enzyme activity", "action": "inhibitor", "CDK2 with cyclin A": "Cyclin-dependent kinase 2, with cyclin A (CDK2, Homo sapiens, UniProt P24941)", "CDK2 with cyclin E": "Cyclin-dependent kinase 2, with cyclin E (CDK2, Homo sapiens, UniProt P24941)"}
{"Structure (SMILES)": "Cc1sc(C(=O)NC2COC2)cc1-n1cc(NC(=O)Nc2c(F)cccc2Cl)cn1", "target": "CDK2 with cyclin A", "conditions": "10 µM", "remaining activity [%]": 98.3}
{"Structure (SMILES)": "Oc1cccc(-c2nc(N3CCOCC3)c3oc4ncccc4c3n2)c1", "target": "CDK2 with cyclin A", "conditions": "10 µM", "remaining activity [%]": 94}
{"Structure (SMILES)": "CC(C)(C)C(=O)c1sc(NC2CCCCC2)nc1N", "target": "CDK2 with cyclin A", "conditions": "10 µM", "remaining activity [%]": 13}
{"Structure (SMILES)": "CC(C)(O)[C@H]1CC[C@H](Nc2ccc3ncc(-c4cccc(C(F)(F)F)c4)n3n2)CC1", "target": "CDK2 with cyclin E", "conditions": "1 µM", "remaining activity [%]": 91.1}
{"Structure (SMILES)": "Cc1ccc(Nc2nccc(N(C)c3ccc4c(C)n(C)nc4c3)n2)cc1S(N)(=O)=O", "target": "CDK2 with cyclin A", "conditions": "0.5 µM", "remaining activity [%]": 96.1}
{"Structure (SMILES)": "O=C(Nc1cnn(-c2csc(C(=O)NC3COC3)c2)c1)Nc1ccccc1Cl", "target": "Cyclin-dependent kinase 2, with cyclin E2 (CDK2, Homo sapiens, UniProt P24941)", "conditions": "5 µM", "remaining activity [%]": 107}
{"Structure (SMILES)": "Cc1ccc(C(=O)Nc2ccc(CN3CCN(C)CC3)c(C(F)(F)F)c2)cc1C#Cc1cnc2cccnn12", "target": "Cyclin-dependent kinase 2 (CDK2, Homo sapiens, UniProt P24941)", "conditions": "23.5 nM", "remaining activity [%]": 96}
{"Structure (SMILES)": "Cn1c(=O)n(-c2ccc(C(C)(C)C#N)cc2)c2c3cc(-c4cnc5ccccc5c4)ccc3ncc21", "target": "CDK2 with cyclin A", "conditions": "10 µM", "remaining activity [%]": 74}
{"Structure (SMILES)": "COc1cc(Nc2cnc(C#N)c(O[C@H](C)CN(C)C)n2)ncc1-c1cnn(C)c1", "target": "CDK2 with cyclin A", "assay": "radiometric", "conditions": "1 µM", "remaining activity [%]": 114}
{"Structure (SMILES)": "Cc1cnc(NC2CCOCC2)nc1-n1cnc(C(=O)NC(CN)c2cc(F)cc(Cl)c2)c1 (centres unmarked)", "target": "CDK2 with cyclin E", "assay": "radiometric", "conditions": "1 µM", "remaining activity [%]": 3}
{"Structure (SMILES)": "CC(C)(C)c1nc(-c2cccc(NS(=O)(=O)c3c(F)cccc3F)c2F)c(-c2ccnc(N)n2)s1", "target": "Cyclin-dependent kinase 2, with cyclin E1 (CDK2, Homo sapiens, UniProt P24941)", "assay": "radiometric", "conditions": "1 µM", "remaining activity [%]": 90}
{"Structure (SMILES)": "COc1cc(Cl)c(C(=O)N[C@@H](CN[C@H]2CC[C@@H](N)CC2)Cc2ccc(C#N)cc2)cc1-c1ccc(CN[C@H](C)c2ccc(C)cc2)o1", "target": "CDK2 with cyclin A", "conditions": "1 µM", "remaining activity [%]": 96}
{"Structure (SMILES)": "CC(C)(C)c1nc2c(s1)c1nc(N)ncc1c1ccc(NS(=O)(=O)c3c(F)cccc3F)c(F)c12", "target": "Cyclin-dependent kinase 2, with cyclin A2 (CDK2, Homo sapiens, UniProt P24941)", "assay": "radiometric", "conditions": "1 µM", "remaining activity [%]": 70}
{"Structure (SMILES)": "O=C(Nc1cnn(-c2csc(C(=O)NC3COC3)c2)c1)Nc1c(F)cccc1Cl", "target": "Cyclin-dependent kinase 2, with cyclin A1 (CDK2, Homo sapiens, UniProt P24941)", "conditions": "5 µM", "remaining activity [%]": 94.2}
